Assay [1] concerns the target Tyrosine-protein kinase JAK3 (Homo sapiens) (UniProt P52333). Nature of the assay: Inhibition of JAK3 at 10 uM by HotSpot assay.
Assay [2] addresses Macrophage colony-stimulating factor 1 receptor (Homo sapiens) (UniProt P07333). Nature of the assay: Inhibition of FMS at 10 uM by HotSpot assay.
Assay [3] concerns the target Cyclin-dependent kinase 2/cyclin E1 (Homo sapiens) (UniProt P24864+P24941). Kind of assay: Inhibition of CDK2/Cyclin E at 10 uM by HotSpot assay. The assay is classed as protein-complex assay.
The nature of assay [4]: Inhibition of PKA at 10 uM by HotSpot assay.
For assay [5], the target named is Proto-oncogene tyrosine-protein kinase Src (Homo sapiens) (UniProt P12931). Kind of assay: Inhibition of c-SRC at 10 uM by HotSpot assay.
Assay [6] deals with RAF proto-oncogene serine/threonine-protein kinase (Homo sapiens) (UniProt P04049). Kind of assay: Inhibition of RAF1 at 10 uM by HotSpot assay.
In assay [7] the target is Proto-oncogene tyrosine-protein kinase ROS (Homo sapiens) (UniProt P08922). Nature of the assay: Inhibition of ROS at 10 uM by HotSpot assay.
The target of assay [8] is Tyrosine-protein kinase Yes (Homo sapiens) (UniProt P07947). Kind of assay: Inhibition of YES1 at 10 uM by HotSpot assay.
The target in assay [9] is Serine/threonine-protein kinase PLK1 (Homo sapiens) (UniProt P53350). Nature of the assay: Inhibition of PLK1 at 10 uM by HotSpot assay.
For assay [10], the target named is Mast/stem cell growth factor receptor Kit (Homo sapiens) (UniProt P10721). Kind of assay: Inhibition of c-Kit at 10 uM by HotSpot assay.
Assay [11] addresses Protein kinase C alpha type (Homo sapiens) (UniProt P17252). Nature of the assay: Inhibition of PKCalpha at 10 uM by HotSpot assay.
Assay [12] addresses Serine/threonine-protein kinase pim-1 (Homo sapiens) (UniProt P11309). Nature of the assay: Inhibition of PIM1 at 10 uM by HotSpot assay.
Assay [13] addresses Homeodomain-interacting protein kinase 1 (Homo sapiens) (UniProt Q86Z02). Nature of the assay: Inhibition of HIPK1 at 10 uM by HotSpot assay.
Assay [14] deals with Inhibitor of nuclear factor kappa-B kinase subunit epsilon (Homo sapiens) (UniProt Q14164). Kind of assay: Inhibition of IKKepsilon at 10 uM by HotSpot assay.
The target of assay [15] is [Pyruvate dehydrogenase (acetyl-transferring)] kinase isozyme 1, mitochondrial (Homo sapiens) (UniProt Q15118). Kind of assay: Inhibition of PDK1 at 10 uM by HotSpot assay.
Assay [16] addresses Aurora kinase A (Homo sapiens) (UniProt O14965). Nature of the assay: Inhibition of Aurora A at 10 uM by HotSpot assay.
The target in assay [17] is Ribosomal protein S6 kinase beta-1 (Homo sapiens) (UniProt P23443). Kind of assay: Inhibition of p70S6K1 at 10 uM by HotSpot assay.
Assay [18] addresses Inhibitor of nuclear factor kappa-B kinase subunit beta (Homo sapiens) (UniProt O14920). Nature of the assay: Inhibition of IKK-beta at 10 uM by HotSpot assay.
In another assay the test system is SR. Nature of the assay: Cytotoxicity against human SR cells assessed as cell growth at 0.01 uM after 48 hrs by sulforhodamine B assay. The assay is classed as functional. The settings on record: read-out: Activity.
The next assay concerns HOP-92. Kind of assay: Cytotoxicity against human HOP92 cells assessed as cell growth at 0.001 uM after 48 hrs by sulforhodamine B assay. The assay is classed as functional. The settings on record: HOP-92, 48 h, read-out: Activity.
The subject of assay [19] is PC-3. Kind of assay: Cytotoxicity against human PC3 cells assessed as cell growth at 100 nM after 48 hrs by sulforhodamine B assay. The assay is classed as functional. To be noted: PC-3, 48 h, read-out: Activity.
In assay [20] the test system is SK-MEL-28. Nature of the assay: Cytotoxicity against human SK-MEL-28 cells assessed as cell growth at 0.001 uM after 48 hrs by sulforhodamine B assay. In kind it is functional. The settings on record: SK-MEL-28, 48 h, read-out: Activity.
Assay [21] in a line: Cytotoxicity against human RPMI8266 cells assessed as cell growth at 0.001 uM after 48 hrs by sulforhodamine B assay. To be noted: read-out: Activity. In kind it is functional.
Assay [22] in a line: Cytotoxicity against human […] cells assessed as cell growth at 10 uM after 48 hrs by sulforhodamine B assay. The assay is classed as functional. The settings on record: read-out: Activity.
A further assay relates to RXF 393. Nature of the assay: Cytotoxicity against human RXF393 cells assessed as cell growth at 0.01 uM after 48 hrs by sulforhodamine B assay. The settings on record: RXF 393, 48 h, read-out: Activity. The assay is classed as functional.
Assay [23] has as its system HCC 2998. Kind of assay: Cytotoxicity against human HCC2998 cells assessed as cell growth at 0.001 uM after 48 hrs by sulforhodamine B assay. The settings on record: HCC 2998, 48 h, read-out: Activity. In kind it is functional.
Assay [24] has as its system PC-3. Kind of assay: Cytotoxicity against human PC3 cells assessed as cell growth at 10 uM after 48 hrs by sulforhodamine B assay. The assay is classed as functional. The settings on record: PC-3, 48 h, read-out: Activity.
Another assay has as its system HL-60(TB). Kind of assay: Cytotoxicity against human HL-60(TB) cells assessed as cell growth at 10 uM after 48 hrs by sulforhodamine B assay. The assay is classed as functional. To be noted: HL-60, 48 h, read-out: Activity. The essentials:
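Five-concentration HL-60(TB) test in RPMI 1640 with 5% FBS and 2 mM L-glutamine. Cells are plated at 5,000–40,000/well and a TCA-fixed time-zero plate is read at drug addition after 24 h. Drug is dissolved in DMSO and given as five 10-fold or ½log dilutions for 48 h at 37 °C, 5% CO2. Settled cells are fixed with TCA, stained with SRB and read at 515 nm.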

A further assay deals with MCF7. Kind of assay: Cytotoxicity against human MCF7 cells assessed as cell growth at 0.01 uM after 48 hrs by sulforhodamine B assay. In kind it is functional. To be noted: MCF7, 48 h, read-out: Activity.
A further assay has as its system A549. Nature of the assay: Cytotoxicity against human A549 cells assessed as cell growth at 0.001 uM after 48 hrs by sulforhodamine B assay. In kind it is functional. To be noted: A549, 48 h, read-out: Activity.
The subject of another assay is HOP-62. Kind of assay: Cytotoxicity against human HOP62 cells assessed as cell growth at 0.001 uM after 48 hrs by sulforhodamine B assay. In kind it is functional. The settings on record: HOP-62, 48 h, read-out: Activity.
Assay [25] relates to HCC 2998. Nature of the assay: Cytotoxicity against human HCC2998 cells assessed as cell growth at 0.01 uM after 48 hrs by sulforhodamine B assay. The settings on record: HCC 2998, 48 h, read-out: Activity. In kind it is functional.
Assay [26] has as its system HCC 2998. Nature of the assay: Cytotoxicity against human HCC2998 cells assessed as cell growth at 1 uM after 48 hrs by sulforhodamine B assay. The assay is classed as functional. To be noted: HCC 2998, 48 h, read-out: Activity.
In a further assay the test system is NCI-H226. Nature of the assay: Cytotoxicity against human NCI-H226 cells assessed as cell growth at 1 uM after 48 hrs by sulforhodamine B assay. To be noted: NCI-H226, 48 h, read-out: Activity. In kind it is functional.
The test system of assay [27] is PC-3. Kind of assay: Cytotoxicity against human PC3 cells assessed as cell growth at 0.01 uM after 48 hrs by sulforhodamine B assay. In kind it is functional. To be noted: PC-3, 48 h, read-out: Activity.
The test system of another assay is SN12C. Kind of assay: Cytotoxicity against human SN12C cells assessed as cell growth at 10 uM after 48 hrs by sulforhodamine B assay. The assay is classed as functional. To be noted: read-out: Activity.
Assay [28] in a line: Cytotoxicity against human RPMI8266 cells assessed as cell growth at 0.01 uM after 48 hrs by sulforhodamine B assay. In kind it is functional. To be noted: read-out: Activity.
For assay [29], the system named is SK-MEL-28. Nature of the assay: Cytotoxicity against human SK-MEL-28 cells assessed as cell growth at 10 uM after 48 hrs by sulforhodamine B assay. The settings on record: SK-MEL-28, 48 h, read-out: Activity. In kind it is functional.
The next assay concerns CCRF-CEM. Nature of the assay: Cytotoxicity against human CCRF-CEM cells assessed as cell growth at 1 uM after 48 hrs by sulforhodamine B assay. In kind it is functional. To be noted: read-out: Activity.

Chain of Inhibitor of nuclear factor kappa-B kinase subunit epsilon (Homo sapiens) (Q14164 whole entry): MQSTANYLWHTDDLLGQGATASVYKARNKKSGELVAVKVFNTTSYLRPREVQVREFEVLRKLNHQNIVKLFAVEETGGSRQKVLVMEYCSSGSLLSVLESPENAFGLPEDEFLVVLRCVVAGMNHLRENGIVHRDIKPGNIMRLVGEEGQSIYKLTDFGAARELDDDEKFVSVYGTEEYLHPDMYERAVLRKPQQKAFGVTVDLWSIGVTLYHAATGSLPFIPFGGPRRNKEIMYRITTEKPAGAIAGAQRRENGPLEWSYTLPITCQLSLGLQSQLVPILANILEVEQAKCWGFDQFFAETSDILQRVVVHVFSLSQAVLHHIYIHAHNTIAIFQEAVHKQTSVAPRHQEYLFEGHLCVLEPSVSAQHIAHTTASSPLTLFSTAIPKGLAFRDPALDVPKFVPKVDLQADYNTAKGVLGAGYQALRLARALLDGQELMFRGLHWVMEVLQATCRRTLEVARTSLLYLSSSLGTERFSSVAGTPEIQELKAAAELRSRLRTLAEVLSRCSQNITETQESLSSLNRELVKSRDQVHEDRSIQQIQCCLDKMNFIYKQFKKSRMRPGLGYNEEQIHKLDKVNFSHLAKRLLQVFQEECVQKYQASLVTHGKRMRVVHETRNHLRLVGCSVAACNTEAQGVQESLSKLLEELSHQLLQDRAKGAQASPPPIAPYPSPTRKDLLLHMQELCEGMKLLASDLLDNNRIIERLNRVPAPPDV
Chain of Macrophage colony-stimulating factor 1 receptor (Homo sapiens) (P07333 whole entry): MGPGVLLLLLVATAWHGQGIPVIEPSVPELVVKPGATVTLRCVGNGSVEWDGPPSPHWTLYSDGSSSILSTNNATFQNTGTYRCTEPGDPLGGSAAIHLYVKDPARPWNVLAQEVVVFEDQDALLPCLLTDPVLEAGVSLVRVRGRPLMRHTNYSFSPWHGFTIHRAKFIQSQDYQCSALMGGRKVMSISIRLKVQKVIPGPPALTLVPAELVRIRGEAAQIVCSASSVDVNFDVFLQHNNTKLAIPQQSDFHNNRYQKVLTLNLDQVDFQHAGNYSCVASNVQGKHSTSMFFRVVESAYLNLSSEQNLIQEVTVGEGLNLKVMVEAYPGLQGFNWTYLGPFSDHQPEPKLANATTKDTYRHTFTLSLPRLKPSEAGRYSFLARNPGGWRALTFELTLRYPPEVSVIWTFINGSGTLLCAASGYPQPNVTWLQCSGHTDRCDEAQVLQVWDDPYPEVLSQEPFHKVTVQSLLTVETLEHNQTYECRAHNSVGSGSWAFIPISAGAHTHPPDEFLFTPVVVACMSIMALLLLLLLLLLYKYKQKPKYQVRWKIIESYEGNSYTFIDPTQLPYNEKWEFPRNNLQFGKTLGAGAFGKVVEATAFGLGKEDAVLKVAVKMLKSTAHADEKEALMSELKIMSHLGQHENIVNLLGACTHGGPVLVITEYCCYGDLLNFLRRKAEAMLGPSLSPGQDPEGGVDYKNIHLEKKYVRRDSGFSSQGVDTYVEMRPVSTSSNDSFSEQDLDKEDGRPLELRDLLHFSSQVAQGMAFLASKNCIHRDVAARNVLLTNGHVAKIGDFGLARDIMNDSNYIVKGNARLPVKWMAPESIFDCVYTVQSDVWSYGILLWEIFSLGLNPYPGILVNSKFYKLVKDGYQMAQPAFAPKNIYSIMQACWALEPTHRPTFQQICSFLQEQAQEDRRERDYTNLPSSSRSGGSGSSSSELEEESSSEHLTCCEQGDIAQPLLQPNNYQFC
Chain of Aurora kinase A (Homo sapiens) (O14965 whole entry): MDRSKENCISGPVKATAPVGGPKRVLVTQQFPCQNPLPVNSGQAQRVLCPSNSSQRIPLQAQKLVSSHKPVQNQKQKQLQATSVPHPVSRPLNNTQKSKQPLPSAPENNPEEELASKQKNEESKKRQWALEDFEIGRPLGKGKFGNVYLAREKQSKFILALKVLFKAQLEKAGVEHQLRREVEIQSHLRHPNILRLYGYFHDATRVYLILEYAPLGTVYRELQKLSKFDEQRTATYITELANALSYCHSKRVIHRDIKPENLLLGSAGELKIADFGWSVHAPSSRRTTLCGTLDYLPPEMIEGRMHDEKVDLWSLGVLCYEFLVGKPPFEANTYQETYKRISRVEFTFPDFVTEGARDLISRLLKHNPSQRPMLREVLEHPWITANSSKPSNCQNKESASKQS
Chain of Mast/stem cell growth factor receptor Kit (Homo sapiens) (P10721 whole entry): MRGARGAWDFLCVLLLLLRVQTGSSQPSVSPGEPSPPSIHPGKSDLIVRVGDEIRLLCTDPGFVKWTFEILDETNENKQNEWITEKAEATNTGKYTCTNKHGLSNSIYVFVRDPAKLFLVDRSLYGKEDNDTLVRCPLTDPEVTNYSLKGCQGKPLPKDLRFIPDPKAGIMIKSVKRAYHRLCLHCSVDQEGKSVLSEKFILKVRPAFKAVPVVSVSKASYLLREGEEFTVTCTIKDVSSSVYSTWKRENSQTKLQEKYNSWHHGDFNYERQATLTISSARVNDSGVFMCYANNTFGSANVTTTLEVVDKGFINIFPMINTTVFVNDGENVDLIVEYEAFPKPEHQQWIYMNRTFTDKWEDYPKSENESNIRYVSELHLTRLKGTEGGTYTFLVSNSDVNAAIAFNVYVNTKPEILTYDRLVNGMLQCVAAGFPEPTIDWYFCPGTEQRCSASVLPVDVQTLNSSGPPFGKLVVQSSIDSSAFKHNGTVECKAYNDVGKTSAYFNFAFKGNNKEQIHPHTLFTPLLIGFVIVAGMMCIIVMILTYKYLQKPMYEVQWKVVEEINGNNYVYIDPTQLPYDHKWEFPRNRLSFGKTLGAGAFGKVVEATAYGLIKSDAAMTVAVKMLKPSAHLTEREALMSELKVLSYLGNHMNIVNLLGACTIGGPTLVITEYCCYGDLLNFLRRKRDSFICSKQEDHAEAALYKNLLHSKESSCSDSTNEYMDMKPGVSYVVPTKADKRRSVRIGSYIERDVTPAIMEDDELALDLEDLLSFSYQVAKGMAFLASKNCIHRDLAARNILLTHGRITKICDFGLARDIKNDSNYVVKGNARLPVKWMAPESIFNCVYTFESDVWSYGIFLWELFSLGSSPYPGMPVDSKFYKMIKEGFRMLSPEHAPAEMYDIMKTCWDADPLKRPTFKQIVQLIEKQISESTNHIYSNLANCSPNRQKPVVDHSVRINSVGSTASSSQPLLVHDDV
Chain of Ribosomal protein S6 kinase beta-1 (Homo sapiens) (P23443 whole entry, looked up): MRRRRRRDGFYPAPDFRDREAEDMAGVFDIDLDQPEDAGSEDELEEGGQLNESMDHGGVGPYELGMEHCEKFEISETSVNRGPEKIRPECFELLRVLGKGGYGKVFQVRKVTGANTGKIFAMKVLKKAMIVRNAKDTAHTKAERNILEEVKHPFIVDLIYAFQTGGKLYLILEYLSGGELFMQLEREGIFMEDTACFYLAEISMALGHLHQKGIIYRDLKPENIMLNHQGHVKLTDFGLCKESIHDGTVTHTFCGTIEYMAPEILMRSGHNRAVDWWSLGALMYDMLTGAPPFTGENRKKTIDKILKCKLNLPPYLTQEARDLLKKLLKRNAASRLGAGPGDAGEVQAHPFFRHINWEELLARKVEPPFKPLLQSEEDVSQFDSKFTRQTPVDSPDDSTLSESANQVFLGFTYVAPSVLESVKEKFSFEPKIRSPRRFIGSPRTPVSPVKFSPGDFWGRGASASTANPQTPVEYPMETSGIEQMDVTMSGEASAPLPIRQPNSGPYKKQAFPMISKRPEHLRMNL
Chain of Tyrosine-protein kinase Yes (Homo sapiens) (P07947 2-543 limits assumed): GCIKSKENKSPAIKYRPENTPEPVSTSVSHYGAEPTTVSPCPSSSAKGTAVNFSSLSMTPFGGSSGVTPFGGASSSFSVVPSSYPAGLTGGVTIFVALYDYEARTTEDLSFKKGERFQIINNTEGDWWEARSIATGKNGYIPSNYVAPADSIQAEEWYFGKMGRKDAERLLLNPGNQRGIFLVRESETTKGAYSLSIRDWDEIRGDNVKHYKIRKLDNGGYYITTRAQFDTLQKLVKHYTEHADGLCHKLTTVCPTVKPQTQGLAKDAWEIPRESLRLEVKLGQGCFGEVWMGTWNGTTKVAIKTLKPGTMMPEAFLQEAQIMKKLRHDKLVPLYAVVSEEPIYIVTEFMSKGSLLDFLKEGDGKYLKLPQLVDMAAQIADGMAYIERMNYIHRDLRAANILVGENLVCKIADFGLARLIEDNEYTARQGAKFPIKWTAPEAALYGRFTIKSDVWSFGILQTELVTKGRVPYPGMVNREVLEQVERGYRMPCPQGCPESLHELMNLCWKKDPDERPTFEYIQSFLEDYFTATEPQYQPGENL
Chain of Proto-oncogene tyrosine-protein kinase Src (Homo sapiens) (P12931 2-536 limits assumed): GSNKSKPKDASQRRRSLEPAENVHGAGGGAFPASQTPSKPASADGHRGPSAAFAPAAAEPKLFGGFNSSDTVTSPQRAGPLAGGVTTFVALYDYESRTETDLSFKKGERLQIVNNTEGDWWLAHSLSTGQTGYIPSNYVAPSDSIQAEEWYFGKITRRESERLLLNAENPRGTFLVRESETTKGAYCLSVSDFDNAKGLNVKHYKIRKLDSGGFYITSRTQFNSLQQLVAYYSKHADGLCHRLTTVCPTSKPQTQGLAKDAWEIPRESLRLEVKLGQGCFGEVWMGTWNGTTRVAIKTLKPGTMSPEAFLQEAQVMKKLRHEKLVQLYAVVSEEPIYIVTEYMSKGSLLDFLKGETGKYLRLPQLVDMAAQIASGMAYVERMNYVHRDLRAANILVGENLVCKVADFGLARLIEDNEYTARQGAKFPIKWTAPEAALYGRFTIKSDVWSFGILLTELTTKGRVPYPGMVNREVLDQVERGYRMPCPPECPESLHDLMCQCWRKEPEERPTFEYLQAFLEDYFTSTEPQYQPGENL
Chain of Serine/threonine-protein kinase pim-1 (Homo sapiens) (P11309 whole entry, looked up): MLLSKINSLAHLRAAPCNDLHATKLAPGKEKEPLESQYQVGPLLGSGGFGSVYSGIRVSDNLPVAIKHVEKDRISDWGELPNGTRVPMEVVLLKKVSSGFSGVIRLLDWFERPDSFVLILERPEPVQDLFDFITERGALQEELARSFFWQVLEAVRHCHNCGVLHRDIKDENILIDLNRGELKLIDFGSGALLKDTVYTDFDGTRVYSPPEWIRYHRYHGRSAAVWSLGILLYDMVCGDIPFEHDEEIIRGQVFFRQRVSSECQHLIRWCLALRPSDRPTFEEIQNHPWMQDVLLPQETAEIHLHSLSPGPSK

`CC(=O)Nc1cccc(-c2ccc(-c3ccnc(NC(=O)Nc4cc(C(F)(F)F)cc(C(F)(F)F)c4)n3)cn2)c1.Cl`: the inhibition in assay [1] is below 50%; in [2] it was below 50%; in assay [3], below 50%; in assay [4] it was below 50%; in assay [5], 60%; in assay [6] it was below 50%. For the same compound, the inhibition was below 50% in assay [7]; below 50% in assay [8]; below 50% in assay [9]; below 50% in [10]; below 50% in [11]; 60% in assay [12]. Further, the inhibition in [13] was below 50%; in assay [14], below 50%; in assay [15], below 50%; in assay [16] it was 60%; in [17], below 50%; in assay [18], below 50%.
As for `CC(=O)c1ccccc1-c1ccc(-c2ccnc(NC(=O)Nc3cc(N4CCOCC4)cc(C(F)(F)F)c3)n2)cn1`, the growth at 0.01 µM was found to be 89% in the assay with SR; 108% in the assay on RXF 393; 101% in the assay on MCF7; 113% with HCC 2998 [25]; 108% in the assay on PC-3 [27]; 104% in assay [28]. The growth at 0.001 µM came to 88% in the assay on HOP-92; 100% in the assay with SK-MEL-28 [20]; 101% in assay [21]; 110% in the assay on HCC 2998 [23]; 94% in the assay with A549; 103% with HOP-62. Further, the growth at 0.1 µM in the assay with PC-3 [19] was 92%. In addition, the growth at 10 µM in [22] was determined as 89%; in the assay with PC-3 [24], 91%; with HL-60(TB), 107%; in the assay with SN12C, 79%; in the assay on SK-MEL-28 [29], 93%. Besides, the results for the growth at 1 µM in the assay with HCC 2998 [26], in the assay on NCI-H226 and in the assay on CCRF-CEM were 114%, 53% and 93%, respectively.
